Experimental data published in ChEMBL document CHEMBL5247575 (J Med Chem, 2018).

How the values were obtained:
Format in all cases: functional
Escherichia coli [1] = experiment: Synergistic antibacterial activity against Escherichia coli DH10B transfected with pBC SK (-) PDC-3 assessed as cefepime MIC at 4 ug/ml by broth microdilution method; settings: dose 4 µg/ml
How it was run: (§1)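 Broth microdilution per CLSI guidelines, using custom frozen panels. […] Each partner drug was also tested alone. MICs were run in triplicate and the modal value is reported.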

Acinetobacter baumannii [2] = experiment: Synergistic antibacterial activity against Acinetobacter baumannii PR474 producing OXA-23/24/40 assessed as cefepime MIC at 8 ug/ml by broth microdilution method; settings: dose 8 µg/ml
Klebsiella pneumoniae [3] = experiment: Synergistic antibacterial activity against Klebsiella pneumoniae CAV 1636 producing OXA-181 assessed as cefepime MIC at 8 ug/ml by broth microdilution method; settings: dose 8 µg/ml
Klebsiella pneumoniae [4] = experiment: Synergistic antibacterial activity against Klebsiella pneumoniae 935/1884 producing KPC-3 assessed as meropenem MIC at 8 ug/ml by broth microdilution method; settings: dose 8 µg/ml
Acinetobacter baumannii [5] = experiment: Synergistic antibacterial activity against ADC deleted Acinetobacter baumannii transfected with pWH1266 OXA-23 assessed as cefepime MIC at 8 ug/ml by broth microdilution method; settings: dose 8 µg/ml
Klebsiella pneumoniae [6] = experiment: Synergistic antibacterial activity against Klebsiella pneumoniae 977/1916 producing KPC-3 assessed as cefepime MIC at 4 ug/ml by broth microdilution method; settings: dose 4 µg/ml
Klebsiella pneumoniae [7] = experiment: Synergistic antibacterial activity against Klebsiella pneumoniae jefferson 1775 producing OXA-48 assessed as meropenem MIC at 4 ug/ml by broth microdilution method; settings: dose 4 µg/ml
Acinetobacter baumannii [8] = experiment: Synergistic antibacterial activity against Acinetobacter baumannii PR319 producing OXA-23/24/40 assessed as cefepime MIC at 4 ug/ml by broth microdilution method; settings: dose 4 µg/ml
Escherichia coli [9] = experiment: Antibacterial activity against Escherichia coli DH10B transfected with pBC SK (-) PDC-3 by broth microdilution method
Klebsiella pneumoniae [10] = experiment: Synergistic antibacterial activity against Klebsiella pneumoniae CAV 1543 producing OXA-48 assessed as meropenem MIC at 4 ug/ml by broth microdilution method; settings: dose 4 µg/ml
Acinetobacter baumannii [11] = experiment: Synergistic antibacterial activity against Acinetobacter baumannii PR323 producing OXA-24/40 assessed as cefepime MIC at 8 ug/ml by broth microdilution method; settings: dose 8 µg/ml
Klebsiella pneumoniae [12] = experiment: Synergistic antibacterial activity against Klebsiella pneumoniae 729/1679 producing KPC-3 assessed as cefepime MIC at 4 ug/ml by broth microdilution method; settings: dose 4 µg/ml; how it was run: as §1
Acinetobacter baumannii [13] = experiment: Synergistic antibacterial activity against ADC deleted Acinetobacter baumannii assessed as meropenem MIC at 8 ug/ml by broth microdilution method; settings: dose 8 µg/ml
Klebsiella pneumoniae [14] = experiment: Synergistic antibacterial activity against Klebsiella pneumoniae 1108/1989 producing KPC-3 assessed as cefepime MIC at 8 ug/ml by broth microdilution method; settings: dose 8 µg/ml; how it was run: as §1
Klebsiella pneumoniae [15] = experiment: Synergistic antibacterial activity against Klebsiella pneumoniae 660/1568 producing KPC-3 assessed as meropenem MIC at 8 ug/ml by broth microdilution method; settings: dose 8 µg/ml; how it was run: as §1
Klebsiella pneumoniae [16] = experiment: Synergistic antibacterial activity against Klebsiella pneumoniae 729/1679 producing KPC-3 assessed as cefepime MIC at 8 ug/ml by broth microdilution method; settings: dose 8 µg/ml; how it was run: as §1
Pseudomonas aeruginosa [17] = experiment: Synergistic antibacterial activity against Pseudomonas aeruginosa 795 assessed as cefepime MIC at 4 ug/ml by broth microdilution method; settings: dose 4 µg/ml
Acinetobacter baumannii [18] = experiment: Synergistic antibacterial activity against ADC deleted Acinetobacter baumannii transfected with pWH1266 OXA-23 assessed as cefepime MIC at 4 ug/ml by broth microdilution method; settings: dose 4 µg/ml
Escherichia coli [19] = experiment: Synergistic antibacterial activity against Escherichia coli DH10B assessed as meropenem MIC at 4 ug/ml by broth microdilution method; settings: dose 4 µg/ml
Pseudomonas aeruginosa [20] = experiment: Synergistic antibacterial activity against Pseudomonas aeruginosa 839 assessed as cefepime MIC at 4 ug/ml by broth microdilution method; settings: dose 4 µg/ml
Escherichia coli [21] = experiment: Synergistic antibacterial activity against Escherichia coli DH10B transfected with pBC SK (-) KPC-2 assessed as cefepime MIC at 4 ug/ml by broth microdilution method; settings: dose 4 µg/ml
Klebsiella pneumoniae [22] = experiment: Synergistic antibacterial activity against Klebsiella pneumoniae 1354/2241 producing KPC-3 assessed as meropenem MIC at 8 ug/ml by broth microdilution method; settings: dose 8 µg/ml; how it was run: as §1
Klebsiella pneumoniae [23] = experiment: Synergistic antibacterial activity against Klebsiella pneumoniae 1398/2291 producing KPC-3 assessed as meropenem MIC at 8 ug/ml by broth microdilution method; settings: dose 8 µg/ml; how it was run: as §1
Pseudomonas aeruginosa [24] = experiment: Synergistic antibacterial activity against Pseudomonas aeruginosa 795 assessed as meropenem MIC at 8 ug/ml by broth microdilution method; settings: dose 8 µg/ml
Escherichia coli [25] = experiment: Antibacterial activity against Escherichia coli DH10B transfected with pBC SK (-) KPC-3 by broth microdilution method
Pseudomonas aeruginosa [26] = experiment: Synergistic antibacterial activity against Pseudomonas aeruginosa 776 assessed as meropenem MIC at 8 ug/ml by broth microdilution method; settings: dose 8 µg/ml
Acinetobacter baumannii [27] = experiment: Synergistic antibacterial activity against Acinetobacter baumannii PR420 producing OXA-23/24/40 assessed as meropenem MIC at 4 ug/ml by broth microdilution method; settings: dose 4 µg/ml
Klebsiella pneumoniae [28] = experiment: Synergistic antibacterial activity against Klebsiella pneumoniae 1108/1989 producing KPC-3 assessed as meropenem MIC at 8 ug/ml by broth microdilution method; settings: dose 8 µg/ml; how it was run: as §1
Acinetobacter baumannii [29] = experiment: Synergistic antibacterial activity against Acinetobacter baumannii PR448 producing OXA-23 assessed as cefepime MIC at 4 ug/ml by broth microdilution method; settings: dose 4 µg/ml
Klebsiella pneumoniae [30] = experiment: Synergistic antibacterial activity against Klebsiella pneumoniae 776/1742 producing KPC-2 assessed as cefepime MIC at 8 ug/ml by broth microdilution method; settings: dose 8 µg/ml
Acinetobacter baumannii [31] = experiment: Synergistic antibacterial activity against Acinetobacter baumannii PR323 producing OXA-24/40 assessed as meropenem MIC at 4 ug/ml by broth microdilution method; settings: dose 4 µg/ml
Klebsiella pneumoniae [32] = experiment: Synergistic antibacterial activity against Klebsiella pneumoniae 1084/1957 producing KPC-3 assessed as meropenem MIC at 4 ug/ml by broth microdilution method; settings: dose 4 µg/ml; how it was run: as §1
Klebsiella pneumoniae [33] = experiment: Synergistic antibacterial activity against Klebsiella pneumoniae NY BS producing OXA-232 assessed as cefepime MIC at 4 ug/ml by broth microdilution method; settings: dose 4 µg/ml
Escherichia coli [34] = experiment: Synergistic antibacterial activity against Escherichia coli DH10B assessed as cefepime MIC at 4 ug/ml by broth microdilution method; settings: dose 4 µg/ml
Acinetobacter baumannii [35] = experiment: Synergistic antibacterial activity against Acinetobacter baumannii PR474 producing OXA-23/24/40 assessed as meropenem MIC at 4 ug/ml by broth microdilution method; settings: dose 4 µg/ml
Escherichia coli [36] = experiment: Synergistic antibacterial activity against Escherichia coli DH10B transfected with pBC SK (-) KPC-2 assessed as meropenem MIC at 8 ug/ml by broth microdilution method; settings: dose 8 µg/ml
Klebsiella pneumoniae [37] = experiment: Synergistic antibacterial activity against Klebsiella pneumoniae CAV 1636 producing OXA-181 assessed as cefepime MIC at 4 ug/ml by broth microdilution method; settings: dose 4 µg/ml
Klebsiella pneumoniae [38] = experiment: Synergistic antibacterial activity against Klebsiella pneumoniae 972/1910 producing KPC-3 assessed as meropenem MIC at 4 ug/ml by broth microdilution method; settings: dose 4 µg/ml
Escherichia coli [39] = experiment: Synergistic antibacterial activity against Escherichia coli DH10B transfected with pBR322-catI-KPC-2 assessed as cefepime MIC at 4 ug/ml by broth microdilution method; settings: dose 4 µg/ml; how it was run: as §1
Pseudomonas aeruginosa [40] = experiment: Antibacterial activity against Pseudomonas aeruginosa 839 by broth microdilution method

Measured: MIC

N#C[C@@H]1CC[C@@H]2CN1C(=O)N2OS(=O)(=O)[O-].[Na+]
0.25 µg/mL: Klebsiella pneumoniae [16]
0.5 µg/mL: Klebsiella pneumoniae [3] | Klebsiella pneumoniae [12] | Klebsiella pneumoniae [33] | Klebsiella pneumoniae [37]
2 µg/mL: Acinetobacter baumannii [5] | Acinetobacter baumannii [18] | Acinetobacter baumannii [29]
1 µg/mL: Klebsiella pneumoniae [30]
8 µg/mL: Acinetobacter baumannii [2] | Pseudomonas aeruginosa [20]
≤ 0.12 µg/mL: Escherichia coli [1] | Klebsiella pneumoniae [4] | Klebsiella pneumoniae [6] | Klebsiella pneumoniae [7] | Klebsiella pneumoniae [10] | Acinetobacter baumannii [13] | Klebsiella pneumoniae [14] | Klebsiella pneumoniae [15] | Escherichia coli [19] | Escherichia coli [21] | Klebsiella pneumoniae [22] | Klebsiella pneumoniae [23] | Klebsiella pneumoniae [28] | Klebsiella pneumoniae [32] | Escherichia coli [34] | Escherichia coli [36] | Klebsiella pneumoniae [38] | Escherichia coli [39]
> 16 µg/mL: Acinetobacter baumannii [8] | Escherichia coli [9] | Acinetobacter baumannii [11] | Pseudomonas aeruginosa [17] | Escherichia coli [25] | Pseudomonas aeruginosa [26] | Acinetobacter baumannii [35] | Pseudomonas aeruginosa [40]
16 µg/mL: Pseudomonas aeruginosa [24] | Acinetobacter baumannii [27] | Acinetobacter baumannii [31]
